Holding throughout (assay type): functional, cell-based
Test [1] is described as follows: (§1) Antiinflammatory activity in human neutrophils assessed as inhibition of FMLP/CB-induced elastase release. The following applies: Neutrophil. In short, it runs like this:
(§2)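 Donor neutrophils (isolated by dextran, Ficoll, hypotonic lysis; Ca2+-free HBSS pH 7.4) at 6 × 10^5/mL with 100 μM MeO-Suc-Ala-Ala-Pro-Val-p-nitroanilide. Equilibrated 37 °C 2 min, drug or 0.1% DMSO vehicle 5 min, then activated with 100 nM FMLP plus 0.5 μg/mL cytochalasin B. Absorbance at 405 nm monitored continuously; percent of FMLP/CB-activated drug-free control; IC50, n = 3−4.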

The nature of test [2]: Antiinflammatory activity in human neutrophils assessed as inhibition of FMLP/CB-induced superoxide anion generation by spectrophotometry. The settings on record: Neutrophil. In short, it runs like this:
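Neutrophils from healthy donors (20−30 y) isolated by dextran sedimentation, Ficoll (1.077 g/mL) centrifugation and hypotonic lysis, kept in Ca2+-free HBSS pH 7.4 at 4 °C. Cells (6 × 10^5/mL) with 0.5 mg/mL ferricytochrome c and 1 mM Ca2+, 37 °C 2 min, drug or 0.1% DMSO 5 min. Stimulated with 100 nM FMLP after 1 μg/mL cytochalasin B, 3 min. SOD-inhibitable (100 U/mL) absorbance at 550 nm; IC50, n = 3−4.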

Test [3] has as its system Neutrophil. The test is described as §1. A digest of the protocol: as §2

A word on the pIC50: it is the negative decadic logarithm of the IC50, by convention in mol/L.

pIC50: −log10 of the molar value. The source made the active and inactive calls. The rule behind the calls is not given here. Some results are limits rather than exact numbers.

In the case of `O=c1cc(N2CCOCC2)oc2c(-c3ccccc3)cccc12` [LY-294002], the pIC50 in test [1] is 5.82; in test [2], 6.40.

Regarding `COC(=O)CC(=O)O[C@@H]1CC[C@]2(C)C3=C(CC[C@H]2C1(C)C)[C@]1(C)C[C@H]2OC4(C[C@@H](C)[C@@H]2[C@@]1(C)CC3)OC(=O)C(C)=C4C` (some centres not stated), the inhibition entry in test [3] was “inactive”. Moreover, the pIC50 in test [2] is under 5.00.

For `CC1=C(C)C2(C[C@@H](C)[C@H]3[C@@H](C[C@@]4(C)C5=C(CC[C@]34C)[C@@]3(C)CC[C@@H](O)C(C)(C)[C@@H]3CC5)O2)OC1=O` (some centres not stated), the inhibition entry in test [3] is “inactive”. Also, in test [2], the negative-log IC50 (pIC50) is under 5.00.

With `CC1=C(C)C2(C[C@@H](C)[C@H]3[C@@H](C[C@@]4(C)C5=C(CC[C@]34C)[C@@]3(C)CC[C@@H](OC(=O)CC(=O)O)C(C)(C)[C@@H]3CC5)O2)OC1=O` (some centres not stated), the negative-log IC50 (pIC50) in test [1] is 5.37; in test [2] it was 5.72.

With `C=C(CC[C@@H](C(=O)O)[C@H]1CC[C@@]2(C)C3=C(CC[C@]12C)[C@@]1(C)C[C@H](O)[C@H](O)C(C)(C)[C@@H]1CC3)C(C)C`, the values for the pIC50 in test [1] and in test [2] were under 5.00 and 5.22, respectively.

On to `CC1=C(C)C2(C[C@@H](C)[C@H]3[C@@H](C[C@@]4(C)C5=C(CC[C@]34C)[C@@]3(C)CC[C@@H](O)[C@@](C)(C=O)[C@@H]3CC5)O2)OC1=O` (some centres not stated), for which, in test [3], the inhibition entry was “inactive”. In test [2], the negative logarithm of the IC50 (pIC50) is under 5.00.

These data come from ChEMBL document CHEMBL3739300, “Chemical Constituents from the Fruiting Bodies of Hexagonia apiaria and Their Anti-inflammatory Activity” (J Nat Prod, 2015).
